HUVEC prolif 384: inhibitors of human endothelial cell proliferation; HUVEC proliferation, CellTiter-Glo luminescence, 72 h; active compounds read low; viability, % at 10 µM (by protocol); AID 648; hit rate 1.1% among 86,000;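 active = viability at or below 30%; inactive = viability above 30%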;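 note: 100% = median luminescence of DMSO-only cell control wells on each plate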
bCat KO growth: beta-catenin-lacking colon tumor cell growth suppression; HCT116 beta-catenin knockout viability, CellTiter-Glo, 60 h; active compounds read low; hit rate 1.5% among 140,000; viability, % at 10 µM;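 active = viability at or under a set limit, the compound median less 4 SD, cut at about 6% in these data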;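 note: 0% = Hyamine 1622 control at 20 µM and 100% = untreated cell control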
H69AR inhibit: blocks growth of human H69AR lung tumor cells. H69AR lung tumor viability, ATP luminescence, 72 h; active compounds read low. viability, % at 10 µM. hit rate 6% among 85,000;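 active = viability at or below 40%; inactive = viability above 40%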;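 note: multidrug resistant small cell line overexpressing MRP-1 efflux transporter; 100% = mean luminescence of untreated control wells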
HCT116 PTEN-null: PTEN-deleted cell growth suppression; viability, % at 10 µM; hit rate 1.2% among 140,000; HCT116 PTEN-null viability, CellTiter-Glo, 60 h; active compounds read low; AID 827;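 active = viability at or below a set limit, 4 SD under the median of all tested compounds, cut at about 3.7% in these data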;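 note: PTEN knockout HCT116 line with beta catenin targeted HCT116 as companion control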
Lung fibro prol: blocks proliferation of human lung fibroblasts; LL 47 human lung fibroblast viability, ATP luminescence; active compounds read low; viability, % at 10 µM; hit rate 1.1% among 85,000; AID 719;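 active = viability at or below 50% in the single dose screen; inactive = viability above 50%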;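 note: compound exposure lasted 72 h before the ATP readout; 100% = median luminescence of untreated cell-only wells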
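Material: human lung fibroblast line LL 47, low passage; Evaluation: viability percentage against median untreated-cell control; Buffer or medium: 15% FBS in IMEM; Incubation: 72 h compound exposure at 37 °C after overnight plating; Dosing: 0.1% DMSO in all compound wells; Measured by: CellTiter-Glo luminescence.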
Phagocytosis inh: inhibitors of macrophage phagocytosis; inhibition, % at 5 µM; J774A.1 macrophage IgG-bead phagocytosis, imaging; AID 1029; hit rate 0.07% among 110,000;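 active = inhibition above the mean of the plate negative controls plus 5 SD, cut at about 13% in these data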;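 note: phagocytic index as fraction of beads internalized from green versus red external bead signal; plate controls were DMSO negative control for no effect and cytochalasin-D positive control for full effect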
* = called active by the depositor; . = not tested or not shown. This is one part of a sample in which hits are shown more often than they occur.

SMILES	HUVEC prolif 384	bCat KO growth	H69AR inhibit	HCT116 PTEN-null	Lung fibro prol	Phagocytosis inh
N#Cc1cc(C#N)c(N2CCN(c3ccccn3)CC2)nc1N	.	100	.	114	.	.
C=C(C)CSc1nc(N)cc(=O)[nH]1	100	91	85	110	103	0
Cc1cccc(N2CCN(C(=O)CCCSc3nc4ccccc4[nH]3)CC2)c1C	75	45	100	48	98	.
Cc1cccc(OCCCC(=O)N2CCCc3ccccc32)c1C	80	66	49	71	94	0
Oc1ccccc1CNc1ccc(Br)cn1	9.3*	20	82	36	6.4*	.
Cc1nc(Nc2ccncc2)c2oc3ccccc3c2n1	93	15	84	14	61	-1
Cc1nnc2sc(-c3cc4ccccc4o3)nn12	99	.	91	.	108	.
O=C(OCn1ncc(Cl)c(Cl)c1=O)c1cccc(C(F)(F)F)c1	.	8	.	8	.	.
Cc1ccc(OCCOCCOc2cccc3cccnc23)c(Br)c1	.	55	.	52	.	-2
Cc1ccc(Cn2ccc(NC(=O)c3cc4nc(-c5ccco5)cc(C(F)(F)F)n4n3)n2)cc1	68	61	35*	54	67	.
CC(C)COc1ccc2[nH]c3c(c2c1)CCCC3=O	20*	83	93	82	92	-1
CN(Cc1ccccc1)c1nc(N)c([N+](=O)[O-])c(NCc2ccccc2)n1	.	74	.	64	.	-6
COCCn1nnnc1CN(CCc1ccccc1)Cc1cc2ccc(C)cc2[nH]c1=O	96	74	63	87	93	-1
Cc1ccc(-n2nc(C(=O)N3CCN(C)CC3)c3c4ccccc4n(C)c3c2=O)cc1	89	.	82	.	97	.
CNc1cccc2c1C(=O)c1ccccc1C2=O	.	83	.	73	.	-16
Cc1ccccc1S(=O)(=O)Cc1ccc(C(=O)NCc2cccnc2)o1	103	98	95	87	98	1
O=c1cc(CN2CCN(C/C=C/c3ccccc3)CC2)c2cc(O)ccc2o1	75	14	39*	31	98	2
CC1=CC(C)=Nc2ccccc2N1	92	93	44	95	97	0
Cn1c(=O)c2c(nc(CN3CCN(c4ccccc4)CC3)n2Cc2ccccc2F)n(C)c1=O	91	.	83	.	93	1
CCOc1ccc2nc(NCCNC(=O)Nc3ccccc3)c(C#N)cc2c1	73	95	28*	88	102	1
COc1cccc(OC)c1/C(O)=C(\C#N)c1nc2ccccc2[nH]1	88	84	27*	89	91	0
CCOC(=O)c1ccc(N2C(=O)C=CC2=O)cc1	12*	97	1.9*	110	4.3*	4
COc1cc(/C=C(\C#N)C(=O)NC2CCCCC2C)ccc1OS(=O)(=O)c1ccc(C)cc1 (centres undefined)	.	0.8*	.	1.0*	.	-7
COc1cccc(N2CCN(c3ncnc4c3cnn4-c3ccc(C)cc3C)CC2)c1	2.2*	1.7*	56	3.1*	33*	-1
COc1ccccc1N1CCN(Cc2ccc(O)c3ncccc23)CC1	.	3.3*	.	1.7*	.	1
SMILES	HUVEC prolif 384	bCat KO growth	H69AR inhibit	HCT116 PTEN-null	Lung fibro prol	Phagocytosis inh
COc1cc(/C=N/NC(=O)CCC(=O)NCc2ccccc2)cc(OC)c1OC	.	0.4*	.	0.3*	.	-3
CCOc1ccc(-n2nc3ccc(NC(=O)c4ccc5c(c4)OCCO5)cc3n2)cc1	41	87	13*	80	28*	.
COC(=O)/C=C1\OC(c2ccccc2)=CC1=O	.	93	.	89	.	-14
O=C(c1cccs1)N(C(=O)c1cccs1)c1ccc(Br)cn1	79	72	27*	77	91	0
CC(=O)CCS(=O)(=O)c1ccc(Oc2ccc(S(=O)(=O)CCC(C)=O)cc2)cc1	94	63	1.3*	78	11*	.
CC(C)CCn1c(SCc2ccc(Cl)cc2)nc2c1c(=O)[nH]c(=O)n2C	66	72	28*	85	75	0
CCOc1ccc(C(=O)Nc2cc(-c3nc4ccccc4[nH]3)ccc2Cl)cc1[N+](=O)[O-]	.	1.2*	.	1.2*	.	-9
CC(C(=O)Nc1ccccc1-c1ccccc1)N1CCCCC1 (centres undefined)	113	76	2.6*	82	96	-1
CCOC(=O)c1c(NC(C)=O)sc2c1CCC(C=O)=C2Sc1ccccc1	32	21	4.6*	.	18*	2
COc1ccc(C(=O)Oc2cccc(/C=N/NC(N)=S)c2)cc1	.	81	.	96	.	8
CCc1cc[n+](C2=C([O-])c3ccccc3C(=O)/C2=N\S(=O)(=O)c2cccs2)cc1	.	2.8*	.	3.2*	.	-5
COCCNC(=O)c1cc2c(-c3ccc(Cl)cc3)nn(C)c2s1	68	61	67	62	74	.
O=C1CC(c2ccco2)CC(O)=C1C=Nc1cc(Cl)ccc1O (centres undefined)	77	81	5.3*	88	99	0
COc1cc(C(=O)OCCNC(=O)c2ccncc2)cc(OC)c1OC	.	93	.	88	.	-4
CCCCN(CCCC)C(=O)CSc1nnc2n(C)c(=O)c3c4c(sc3n12)CCCC4	.	80	.	78	.	.
CCOC(=O)c1c(C2COc3ccccc3O2)csc1NC(=O)c1ccco1 (centres undefined)	83	75	31*	81	102	1
Cc1ccc(Nc2nc(N)nc(CN3CCc4ccccc4C3)n2)cc1	91	61	71	69	95	0
CCOC(=O)NC1(Nc2ccc(Cl)cn2)Oc2ccccc2O1	79	88	28*	87	96	.
C#CCSc1nnc(CSc2nc3ccccc3s2)n1-c1ccccc1	80	81	3.0*	83	89	0
CC1CCc2nc(NC(=O)CSc3nc4ccccc4o3)sc2C1 (centres undefined)	63	86	31*	84	88	-2
Cc1c(C(=O)Nc2ccncc2)sc2nc(-c3ccccc3)cn12	101	89	82	81	93	-1
COc1ccc(S(=O)(=O)Cc2ccc(C(=O)N3CCN(c4cccc(C)c4)C(C)C3)o2)cc1 (centres undefined)	50	23	25*	21	56	1
CCCCc1c(CCC)c(=N)c2ccccc2n1C	104	48	86	47	94	.
Cc1cccc(NC(=O)CSc2ncnc3c2oc2ccccc23)c1	76	89	30*	96	89	.
CCCCCCOc1ccc(/C=c2\s/c(=C(/C#N)C(=O)NCc3ccco3)n(-c3ccccc3)c2=O)cc1	.	4.7*	.	7	.	-1
CCCn1c(SCC(=O)Nc2sc(C)c(C)c2C(=O)OC)nc2c1c(=O)n(C)c(=O)n2C	80	.	66	.	94	-2
COc1ccc2nc(NC(=O)CSc3ccccc3)sc2c1	94	93	92	105	101	0
CCCCNC(=O)CSc1nc2cc(OC)c(OC)cc2c(=O)n1Cc1ccc(OC)cc1	.	1.3*	.	0.6*	.	.
COc1ccccc1CNC(=O)c1nn(-c2ccc(C)cc2)c(=O)c2c1c1ccccc1n2C	71	67	5.2*	64	62	-1

Source: PubChem
